Reference: article PMC3190987 (The Journal of Biological Chemistry, 2011)
Read-outs that look alike come from different tables or passages of the source.

T1: c-Jun (Homo sapiens, UniProt P05412, S292Y)
T1 sequence (P05412 with tags, fused parts or gaps S292Y): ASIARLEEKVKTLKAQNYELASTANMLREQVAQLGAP


How the values were obtained:
[1] = homodimer; cited from earlier work
[2] = biological target: T1, c-Jun; test: Isothermal titration calorimetry; assay type: binding; settings: for ΔH / ΔGbind (ITC) / TΔS (ΔH − ΔG): ITC, 20 °C; for ΔH: pH 7, one-site model; for ΔGbind (ITC): calculated by Equation 4; for TΔS (ΔH − ΔG): calculated from ΔH and ΔGbind
Summary of the method: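 VP-ITC at 20 °C in 10 mM potassium phosphate, 100 mM KF, pH 7. Syringe peptide at 175–250 μM was injected 25 × 5 μl into cell peptide at 10–40 μM; syringe and cell partners were also swapped. Each run was done at least twice. Isotherms fitted to a 1:1 one-site model for Kd and ΔH. ΔG calculated at 293.15 K; TΔS from ΔH and ΔG.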

[3] = tested on: c-Jun-DHFR2; test: Growth competition under PCA conditions; assay type: cell-based, Escherichia coli; settings: M9 minimal media with trimethoprim and IPTG; A600 hourly, in duplicate
Summary of the method: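 Split murine DHFR complementation in E. coli: library peptide fused to DHFR fragment 1, c-Jun to fragment 2, both lac-driven. Strains came from single colonies on PCA plates with sequence-verified plasmids. Growth rates were monitored under selection in M9 minimal medium with ampicillin, chloramphenicol, kanamycin, trimethoprim and IPTG (1 mM induction).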

[4] = CD spectra of peptides in isolation; assay type: physicochemical; settings: for helicity in isolation: peptide in isolation, from θ222, 20 °C
Summary of the method: (§1)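 CD spectra of homodimeric or c-Jun heterodimeric samples, 150 μM total peptide, 10 mM potassium phosphate, 100 mM KF, pH 7, 1-mm cell. Scans 300–190 nm at 20 °C (pre- and post-melt) and at −8 °C. Converted to molar residue ellipticity, giving θ222/θ208. Fraction helicity taken from θ222 with k = 2.4 and T = 293 K.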

[5] = biological target: T1, c-Jun; test: CD spectra of heterodimeric complexes with c-Jun; settings: for θ222/θ208 (20 °C) / Fraction helical (fH): heterodimer with c-Jun; for θ222/θ208 (20 °C): CD, 150 μM total peptide, pH 7, 20 °C; for Fraction helical (fH): from θ222, 20 °C
Summary of the method: as §1

[6] = biological target: T1, c-Jun; test: CD dimer exchange experiment; assay type: binding; settings: CD spectra, total peptide 150 μM
Summary of the method: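 Equilibrium mixing followed by CD in 10 mM potassium phosphate, 100 mM KF, pH 7. Spectra recorded for the c-Fos homodimer and for the test peptide–c-Jun heterodimer, each at 150 μM total peptide. Equal volumes of the two solutions were then mixed, keeping the final total peptide at 150 μM, and the spectrum was re-recorded.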

[7] = Thermal melts followed by CD at 222 nm, homodimers; assay type: physicochemical; settings: homodimer; CD 222 nm, 150 μM total peptide, pH 7
Summary of the method: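 CD thermal denaturation at 222 nm, 150 μM total peptide, 10 mM potassium phosphate, 100 mM KF, pH 7. Started at −8 °C and stepped in 1 °C increments with a 30 s hold, signal averaged over 4 s per point. Tm obtained by least-squares fit to a two-state model (modified Gibbs-Helmholtz).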

[8] = biological target: T1, c-Jun; settings: heterodimer with c-Jun; cited from earlier work
[9] = biological target: c-Jun (37-residue leucine zipper peptide); test: ITC
[10] = biological target: c-Jun (37-residue leucine zipper peptide); test: CD thermal denaturation

Row | Molecule | ΔH [2] [kcal/mol] | ΔGbind (ITC) [2] [kcal/mol] | TΔS (ΔH − ΔG) [2] [kcal/mol] | θ222/θ208 (20 °C) [5] | Fraction helical (fH) [5] [%] | Ka [9] [M⁻¹] | Kd [10] [nM] | affinity for c-Jun by E. coli growth rate [3] | other results
1 | ASIARLEEKVKTLKAQNYELASTANMLREQVAQLGAP [c-Jun] | – | – | – | – | – | – | – | – | Tm [1]: 24 °C
2 | c-Fos (37-residue leucine zipper peptide) | – | – | – | – | – | 38000 | 26600 | – | –
3 | Ac-ASLDELQAEIEQLEERNYALRKEIEDLQKQLEKLGAP-NH2 [FosW] | – | – | – | – | – | 2.2e+07 | 45 | – | dH [9]: -10.6 kcal/mol; stoichiometry N [9]: 0.65; Tm [10]: 63 °C

Now from value to molecule, other results behind:

Row | ΔH [2] [kcal/mol] | ΔGbind (ITC) [2] [kcal/mol] | TΔS (ΔH − ΔG) [2] [kcal/mol] | θ222/θ208 (20 °C) [5] | Fraction helical (fH) [5] [%] | Ka [9] [M⁻¹] | Kd [10] [nM] | Molecule | affinity for c-Jun by E. coli growth rate [3] | other results
4 | -10.6 ± 0.2 | -9.9 ± 0.1 | -0.7 ± 0.2 | 1.0 | 35.8 | – | – | ASLDELQAEIEQLEERNYALRKEIEDLQKQLEKLGAP [FosW] | much improved affinity over c-Fos | helicity in isolation [4]: 43.7%
5 | -14.1 ± 0.2 | -8.8 ± 0.1 | -5.3 ± 0.2 | 0.99 | 60.4 | – | – | ASLDELQREIEQLEELNYALQKEIEDLQKQGAP [4hFosW] | much improved affinity over c-Fos | specificity for c-Jun in the presence of c-Fos [6]: specific for c-Jun in the presence of c-Fos; loss of stability of complex with c-Jun relative to c-Jun-FosW ([2]; ITC free energy of binding): around 1 kcal/mol; gain in helicity in isolation relative to FosW [4]: ~7%; magnitude of the CD peak at 222 nm ([4]; homodimeric complex, 20 °C): approximately −87 millidegrees; ratio θ222/θ208 ([4]; peptide in isolation (homodimeric)): ~1.0; helicity in isolation [4]: 50.6%; magnitude of the CD peak at 222 nm ([5]; heterodimeric complex with c-Jun, 20 °C): approximately −112 millidegrees; gain in helicity of complex with c-Jun over c-Jun-FosW ([5]; measured helicity by CD): ~25%; Tm [7]: 36 °C
6 | -0.8 ± 0.4 | -6.1 ± 0.4 | 5.3 ± 0.5 | 0.75 | 3.6 | – | – | ASTDTLQAETDQLEDEKYALQTEIANLLKEKEKLGAP [c-Fos] | lower affinity interaction | Tm [8]: 16 °C
7 | – | – | – | – | – | 2.1e+06 | 487 | Ac-ASLDELQREIEQLEELNYALQKEIEDLQKQGAP-NH2 [4hFosW] | – | dH [9]: -14.1 kcal/mol; stoichiometry N [9]: 1.05; Tm [10]: 49 °C
